Kir21 inh – Kir2.1 (mouse) channel inhibition; P35561; HEK293-Kir2.1, FluxOR thallium flux fluorescence; hits give low values; B-score at 10 µM; hit rate 0.85% among 310,000; AID 1672;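 active = fluorescence ratio B-score at or below minus 3 SD of library scores, with starting-brightness B-score within 2 SD, cut at about -4.2 in these data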;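 note: channel flux triggered by added potassium and thallium sulfate stimulus; B-score of peak minus minimum fluorescence over baseline after thallium stimulus; more negative B-score means stronger Kir2.1 block with less thallium influx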
TRPC4 potent – TRPC4 (mouse) allosteric potentiation; Q9QUQ5; HEK293 TRPC4beta/mu-opioid, DAMGO EC20, Fluo-4 Ca2+ flux; hits give high values; B-score at 10 µM; hit rate 0.42% among 310,000;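 active = B-score of calcium response area above 5 SD of library B-scores, with initial fluorescence ratio within 5 SD of library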;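 note: B-score of integrated fluorescence ratio over time as area under calcium response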
Target sequence (Q9QUQ5 whole entry, looked up): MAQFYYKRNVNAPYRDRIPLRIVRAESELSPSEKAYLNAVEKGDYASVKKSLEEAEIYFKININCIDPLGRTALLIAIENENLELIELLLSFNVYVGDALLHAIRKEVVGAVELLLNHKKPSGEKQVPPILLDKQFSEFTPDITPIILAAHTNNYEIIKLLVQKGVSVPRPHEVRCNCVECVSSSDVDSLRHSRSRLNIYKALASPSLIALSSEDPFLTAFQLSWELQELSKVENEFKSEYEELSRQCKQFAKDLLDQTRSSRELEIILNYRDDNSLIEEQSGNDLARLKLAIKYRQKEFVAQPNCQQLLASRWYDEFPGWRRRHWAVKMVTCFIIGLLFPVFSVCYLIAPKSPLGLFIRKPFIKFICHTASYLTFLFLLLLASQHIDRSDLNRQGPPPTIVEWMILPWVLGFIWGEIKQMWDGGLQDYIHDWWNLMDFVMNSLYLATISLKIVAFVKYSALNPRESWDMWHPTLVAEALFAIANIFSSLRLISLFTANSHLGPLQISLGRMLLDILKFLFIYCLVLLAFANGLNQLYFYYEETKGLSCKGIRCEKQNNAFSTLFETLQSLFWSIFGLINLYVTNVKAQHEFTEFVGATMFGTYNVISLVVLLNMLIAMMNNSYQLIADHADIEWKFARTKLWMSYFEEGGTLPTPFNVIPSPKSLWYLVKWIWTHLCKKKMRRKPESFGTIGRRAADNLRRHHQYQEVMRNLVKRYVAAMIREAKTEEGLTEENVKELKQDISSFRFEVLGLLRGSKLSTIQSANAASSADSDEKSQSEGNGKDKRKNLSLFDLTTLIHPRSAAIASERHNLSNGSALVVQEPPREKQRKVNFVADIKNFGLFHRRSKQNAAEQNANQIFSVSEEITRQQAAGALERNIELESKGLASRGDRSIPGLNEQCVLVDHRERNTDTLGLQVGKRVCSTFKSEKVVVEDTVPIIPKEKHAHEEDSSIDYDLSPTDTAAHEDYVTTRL
TRPC6 activator – mouse TRPC6 channel activation. hit rate 0.13% among 310,000. B-score at 10 µM. HEK293-TRPC6 membrane potential dye fluorescence; hits give high values. Q61143;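 active = B-score of the integrated fluorescence ratio above library mean plus 3 SD, and starting fluorescence ratio within library mean plus 5 SD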;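 note: higher score means more depolarization so channel activation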
TRPC4 block – TRPC4 (mouse) channel inhibition; AID 2247; hit rate 0.39% among 300,000; B-score at 10 µM; HEK293 TRPC4beta/mu-opioid, DAMGO-evoked Fluo4 calcium flux; hits give low values;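 active = B-score over 3 SD under the library average, no early fluorescence shift, positive overall ratio signal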
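Assay system: HEK293 cells with stable TRPC4beta plus mu-opioid receptor expression. Dosing: single dose. Measured by: Fluo4 Ca2+ flux fluorescence. Also added: DAMGO in two steps, submaximal then maximal. Read-out: B score from integrated Fluo4 fluorescence ratio.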
TRPC4 act – opens the mouse TRPC4 cation channel; HEK293 TRPC4beta/mu-opioid, Fluo4 calcium fluorescence; hits give high values; B-score at 10 µM; hit rate 0.49% among 310,000; Q9QUQ5; AID 2237;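 active = B-score above 5 SD of library B-scores, and initial fluorescence ratio not above library mean plus 5 SD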;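 note: positive B-score marks a calcium rise read as TRPC4 activation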
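Test system: HEK293 cells stably co-expressing mouse TRPC4beta and mu-opioid receptor | Schedule: Fluo4 dye loading 45 min at room temperature, 110 s recording | Measured by: Kinetic Fluo4 calcium fluorescence, 5 s baseline at 1 Hz | Evaluation: B score of integrated ratio | Controls: Buffer (low) and maximal DAMGO (high)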
TRPC6 inhibitor – blocks the mouse TRPC6 cation channel. Q61143. HEK293-TRPC6, membrane potential dye, ACh-evoked depolarization; hits give low values. B-score at 10 µM. hit rate 1.1% among 310,000. AID 2553;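 active = B-score under library mean minus 3 SD, initial fluorescence not abnormally high, positive integrated signal ratio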;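 note: B-score derived from integrated fluorescence ratio over the kinetic read; more negative B-score means stronger inhibition of depolarization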
TRPC4 sel inh 2 – second check of whether TRPC6 inhibitors also affect mouse TRPC4; hit rate 42% among 920; shares compounds with TRPC6 inhibitor; HEK293 TRPC4/MOR, membrane potential dye fluorescence; channel activated by saturating DAMGO dose; AID 2776; inhibition, % at 10 µM;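 active = compounds whose fluorescence signal differed from control wells by over 3 SD, either direction, in both duplicate plates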
TRPC4 spec – mouse TRPC4 off-target activity of TRPC6 inhibitors | shares compounds with TRPC6 inhibitor | HEK293 TRPC4/mu-opioid, membrane potential fluorescence | activity change, negative = inhibition, % at 10 µM | hit rate 61% among 920;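 active = rise or fall in signal beyond 3 SD of buffer-only wells in both replicate plates, either sign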;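 note: integrated kinetic ratio of fluorescence range over baseline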
HEK293 MPD ctr 2-1 – second check of TRPC6 inhibitor effects in parental HEK293 cells; shares compounds with TRPC6 inhibitor; parental HEK293 membrane potential dye fluorescence; maximal acetylcholine challenge after compound addition; signal change vs control, % at 10 µM; hit rate 31% among 920; AID 2779;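 active = membrane potential signal moving either way by over 3 SD of the maximum-effect control, in both duplicate plates, meaning non-specific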
HEK293 MPD ctr-1 – checks TRPC6 inhibitor effects in parental HEK293 cells. shares compounds with TRPC6 inhibitor. parental HEK293 membrane potential dye fluorescence. membrane potential signal change, % at 10 µM. hit rate 60% among 920. AID 2780;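 active = membrane potential signal shifting up or down by more than 3 SD of buffer-only wells, on both duplicate plates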
HEK293 MPD ctr-2 – counter-screen for TRPC6 modulators: effect in parental HEK293 cells; shares compounds with TRPC6 inhibitor; membrane potential signal change, % at 10 µM; hit rate 51% among 2,400; membrane potential dye fluorescence; AID 488924;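 active = membrane potential signal moves up or down beyond 5 SD from buffer-only wells, on both duplicate plates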
HEK293 MPD ctr 2-2 – second check of TRPC6 modulator effects in parental HEK293 cells; shares compounds with TRPC6 inhibitor; membrane potential dye fluorescence; after compound, maximal acetylcholine stimulation; inhibition, % at 10 µM; hit rate 14% among 2,400;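 active = membrane potential signal drops by more than 5 SD from the mean control signal, in both duplicate plates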;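 note: plate controls were acetylcholine ECmax control wells for no effect and buffer only wells for full effect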
TRPC4 ctr mod – mouse TRPC4 off-target activity of TRPC6 modulators | shares compounds with TRPC6 inhibitor | HEK293 TRPC4/mu-opioid, membrane potential fluorescence | percent change from control (negative = decrease, positive = increase), % at 10 µM | hit rate 69% among 2,400;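 active = membrane potential signal moved up or down beyond 5 SD of buffer control wells, in both duplicate plates, actives on both sides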;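 note: plate controls were assay buffer wells for no effect and DAMGO maximal-effect wells for full effect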
TRPC4/MOR inh 2 – second selectivity test of TRPC6 modulators against mouse TRPC4; shares compounds with TRPC6 inhibitor; HEK293 TRPC4/mu-opioid, membrane potential dye fluorescence; stimulated with maximal-effect DAMGO; inhibition, % at 10 µM; hit rate 55% among 2,400; AID 488928;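 active = drop in membrane potential signal beyond 5 SD of the control wells in both duplicate plates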;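 note: TRPC4 counter screen for TRPC6 hits run under conditions tuned for TRPC6 not TRPC4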
TRPC6 block conf – confirmation of mouse TRPC6 inhibitors; shares compounds with TRPC6 inhibitor; HEK293-TRPC6, membrane potential dye, ACh-evoked depolarization; inhibition, % at 10 µM; hit rate 43% among 3,300; AID 488960;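 active = fluorescence ratio falls more than 5 SD below the full-stimulation control mean, in both duplicate runs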;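 note: integrated fluorescence ratio of peak minus minimum over baseline after agonist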
TRPC6 act conf – confirmation of mouse TRPC6 activators; HEK293-TRPC6 membrane potential dye fluorescence, FDSS; activation, % at 10 µM; shares compounds with TRPC6 inhibitor; hit rate 11% among 2,800;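 active = ratio signal rise beyond 5 SD above unstimulated control wells' mean, seen in both duplicate runs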;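 note: plate controls were buffer EC0 wells for no effect and acetylcholine ECmax response for full effect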
The depositor's hits bear a star; i = inactive; · = not tested or not shown. Shown are actives, neighbours in structure and some others; about 3% of the full set was active somewhere.

SMILES	Kir21 inh	TRPC4 potent	TRPC6 activator	TRPC4 block	TRPC4 act	TRPC6 inhibitor	HEK293 MPD ctr-2	HEK293 MPD ctr 2-2	TRPC4 ctr mod	TRPC4/MOR inh 2	TRPC6 block conf	TRPC6 act conf	others
CCOc1ccc(S(=O)(=O)NCCN2CCOCC2)c2ccccc12	-1.7	i	i	i	i	i	·	·	·	·	·	·
CN1CCC(OC(c2ccccc2)c2ccccc2)CC1	-0.8	i	i	i	i	-6.6*	·	·	·	·	66%*	·	TRPC4 sel inh 2=i;TRPC4 spec=8.7%*;HEK293 MPD ctr 2-1=-5.0%*;HEK293 MPD ctr-1=11%*
N#Cc1ccc(/C=C/C(=O)c2ccco2)cc1	1.2	i	i	i	i	i	·	·	·	·	·	·
CCOC(=O)C1CCN(c2nc3ccccc3nc2C(C#N)C(=O)OC(C)COC)CC1 (stereo not drawn)	0.99	i	i	i	i	i	·	·	·	·	·	·
COc1ccc(CCNCc2ccc(OCc3ccc(Cl)nc3)c(OC)c2)cc1OC	-0.68	i	i	i	i	-6*	i	i	i	72%*	44%*	i
CCC(CC)COC(=O)C(C#N)c1nc2ccccc2nc1N1CCN(CC)CC1 (stereo not drawn)	0.96	i	i	i	i	-9.8*	·	·	·	·	63%*	i	TRPC4 sel inh 2=50%*;TRPC4 spec=i;HEK293 MPD ctr 2-1=i;HEK293 MPD ctr-1=i
CCCCCC(=O)Nc1ccc2ccccc2c1	1.3	i	i	i	i	i	·	·	·	·	·	·
CCSc1ccc2cc(OC)ccc2[n+]1CC	0.01	i	i	i	i	-7.6*	·	·	·	·	62%*	i	TRPC4 sel inh 2=76%*;TRPC4 spec=-21%*;HEK293 MPD ctr 2-1=39%*;HEK293 MPD ctr-1=-314%*
O=C(CN1CCN(C(=O)c2ccco2)CC1)Nc1cccc([N+](=O)[O-])c1	-0.01	i	i	i	i	i	·	·	·	·	·	·
O=[N+]([O-])c1ccc(Nc2nccc(Cl)n2)cc1	1.5	i	i	i	i	i	·	·	·	·	·	·
CCOc1ccc(NC(=O)CC2C(=O)N(c3ccccc3)C(=O)N2CCc2cccs2)cc1 (stereo not drawn)	0.02	i	i	i	i	i	·	·	·	·	·	·
Cc1ccc(-c2c[n+]3c(n2-c2ccccc2)SCC3)cc1	0.15	i	i	i	i	-5.4*	i	i	-11%*	i	i	i
NC(=O)c1c(NC(=O)C2c3ccccc3Oc3ccccc32)sc2c1CCCCC2	0.81	i	i	i	i	-5.1*	i	i	i	i	i	i
O=C(O)c1ccc(Cl)c(S(=O)(=O)N(Cc2ccccc2)c2ccc(F)cc2)c1	1.4	i	17*	i	i	i	140%*	i	22%*	i	i	144%*
O=C(Nc1ccc(-n2cnnn2)cc1)c1cn2ccccc2n1	-0.98	i	i	i	i	-5.1*	i	i	i	i	i	i
c1cc2c3c(cccc3c1)C(N1CCCCC1)=N2	-0.63	i	i	i	i	-11*	-195%*	78%*	-52%*	93%*	76%*	i
CC(CCc1ccccc1)NC(=O)CN(C)Cc1ccccc1F (stereo not drawn)	-0.38	i	i	i	i	i	·	·	·	·	·	·
OCc1cn(-c2ccccc2)nc1-c1ccc(-c2nn(-c3ccccc3)cc2CO)cc1	-0.28	i	i	i	i	i	·	·	·	·	·	·
Cc1ccc([N+](=O)[O-])cc1N=Nc1c(-c2ccc([N+](=O)[O-])cc2)[nH]n(C(N)=S)c1=O	1.3	i	i	i	i	-6.4*	i	i	i	48%*	48%*	i
Cc1ccccc1C(=O)NCCCNC(=O)c1ccccc1C	-1.1	i	i	i	i	i	·	·	·	·	·	·
C=CCn1c(COc2ccc(F)cc2)nnc1SCC(=O)NC1CCS(=O)(=O)C1 (stereo not drawn)	-1.4	i	i	i	i	i	·	·	·	·	·	·
O=c1c2c3c(sc2n2cnnc2n1-c1ccccc1)N(Cc1ccccc1)CCC3	-1.8	i	i	i	i	-7*	·	·	·	·	i	i	TRPC4 sel inh 2=i;TRPC4 spec=-20%*;HEK293 MPD ctr 2-1=i;HEK293 MPD ctr-1=-271%*
c1ccc(-c2cc(NCCN3CCCCC3)c3ccccc3n2)cc1	-2.2	i	i	i	i	-8.7*	-182%*	66%*	-36%*	72%*	64%*	i
CCOc1c(Br)cc(CNCc2cccs2)cc1OC	-1.9	i	i	i	i	i	·	·	·	·	·	·
Cc1ccc(NC(=O)OCCN2CCN(S(=O)(=O)c3ccc(C)cc3)CCC2=O)cc1	-0.39	i	i	i	i	i	·	·	·	·	·	·
O=C(Cc1ccc(F)cc1)NCc1cccnc1	-1.5	i	i	i	i	i	·	·	·	·	·	·
N#Cc1c(-c2cccs2)nc(SCC(=O)c2cccs2)[nH]c1=O	0.98	i	12*	i	i	i	114%*	i	26%*	i	i	40%*

Assay outcomes: PubChem BioAssay, Johns Hopkins Ion Channel Center
